Assay results from ChEMBL document CHEMBL1150247, “Structural determinants for affinity enhancement of a dual antagonist peptide entry inhibitor of human immunodeficiency virus type-1” (J Med Chem, 2008).
Values belong to the compound of their own block, whether it stands above or below them.

Legend:
[1] = Binding affinity to immobilized HIV1 YU2 gp120 by surface plasmon resonance method; design: species or system Human immunodeficiency virus 1
Outline: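 YU2 gp120 (Drosophila S2-expressed, F105-affinity purified) amine-coupled to CM5 chip (~4000 RU); peptides in PBS injected at 15 μL/min, 5 min association, 5 min dissociation. Buffer and anti-IL5Rα 2B6R control-surface responses subtracted; kinetic constants fitted in BIAevaluation.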

[2] = system: Human immunodeficiency virus 1; assay: Antiviral activity against HIV1 BaL in CCR5 expressing P4 cells after 2 hrs; type: functional, organism-based; conditions: Human immunodeficiency virus 1, BaL, P4, 2 h
Outline: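 P4-CCR5 cells (DMEM, 10% FBS, puromycin) seeded 1.2×10^4/well ~18 h ahead; exposed 2 h to HIV-1 BaL plus peptide, washed, cultured 46 more h; infection read by β-galactosidase reporter assay. Infectivity relative to mock-treated infected cells; IC50 from sigmoidal dose-response fit; two independent experiments combined.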

[3] = Inhibition of HIV1 YU2 gp120 binding to immobilized CD4 binding site specific F105 monoclonal antibody by surface plasmon resonance method; design: species or system Human immunodeficiency virus 1
[4] = Inhibition of HIV1 YU2 gp120 binding to immobilized CD4 binding site specific immunoglobulin G b12 monoclonal antibody by surface plasmon resonance method; design: species or system Human immunodeficiency virus 1
[5] = Inhibition of HIV1 YU2 gp120 binding to immobilized CD4 by surface plasmon resonance method; design: species or system Human immunodeficiency virus 1
[6] = Cytotoxicity against CCR5 expressing human P4 cells after 2 hrs by MTT assay; type: cell-based; conditions: p4, 2 h
Outline: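 P4-CCR5 cells seeded 4×10^4/well ~18 h ahead, exposed 2 h to varying peptide concentrations, washed, then viability by MTT; triplicate in two independent assays.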

[7] = Inhibition of HIV1 YU2 gp120 binding to immobilized CD4 induced 17b monoclonal antibody by surface plasmon resonance method; design: species or system Human immunodeficiency virus 1
[8] = Inhibition of HIV1 YU2 gp120 binding to immobilized CD4 binding site specific b6 monoclonal antibody by surface plasmon resonance method; design: species or system Human immunodeficiency virus 1

SMILES: CC[C@H](C)[C@H](NC(=O)[C@@H](N)CCCNC(=N)N)C(=O)N[C@@H](CC(N)=O)C(=O)N[C@@H](CC(N)=O)C(=O)N[C@H](C(=O)N1C[C@@H](n2cc(-c3ccc(CCc4ccccc4)cc3)nn2)C[C@H]1C(=O)N[C@@H](Cc1c[nH]c2ccccc12)C(=O)N[C@@H](CO)C(=O)N[C@@H](CCC(=O)O)C(=O)N[C@@H](C)C(=O)N[C@@H](CCSC)C(=O)N[C@@H](CCSC)C(=O)O)[C@@H](C)CC
IC50 [2]: 610000 nM | IC50 [3]: 23 nM | IC50 [4]: 65 nM | IC50 [5]: 99 nM | Activity [6]: Non-toxic | IC50 [7]: 129 nM | IC50 [8]: 85 nM

SMILES: CC[C@H](C)[C@H](NC(=O)[C@@H](N)CCCNC(=N)N)C(=O)N[C@@H](CC(N)=O)C(=O)N[C@@H](CC(N)=O)C(=O)N[C@H](C(=O)N1C[C@@H](n2cc(-c3ccccc3C)nn2)C[C@H]1C(=O)N[C@@H](Cc1c[nH]c2ccccc12)C(=O)N[C@@H](CO)C(=O)N[C@@H](CCC(=O)O)C(=O)N[C@@H](C)C(=O)N[C@@H](CCSC)C(=O)N[C@@H](CCSC)C(=O)O)[C@@H](C)CC
Kd [1]: 128 nM

SMILES: CC[C@H](C)[C@H](NC(=O)[C@@H](N)CCCNC(=N)N)C(=O)N[C@@H](CC(N)=O)C(=O)N[C@@H](CC(N)=O)C(=O)N[C@H](C(=O)N1C[C@@H](n2cc(-c3cc(C)ccc3C)nn2)C[C@H]1C(=O)N[C@@H](Cc1c[nH]c2ccccc12)C(=O)N[C@@H](CO)C(=O)N[C@@H](CCC(=O)O)C(=O)N[C@@H](C)C(=O)N[C@@H](CCSC)C(=O)N[C@@H](CCSC)C(=O)O)[C@@H](C)CC
Kd [1]: 741 nM

SMILES: CC[C@H](C)[C@H](NC(=O)[C@@H](N)CCCNC(=N)N)C(=O)N[C@@H](CC(N)=O)C(=O)N[C@@H](CC(N)=O)C(=O)N[C@H](C(=O)N1C[C@@H](n2cc(-c3ccccc3N)nn2)C[C@H]1C(=O)N[C@@H](Cc1c[nH]c2ccccc12)C(=O)N[C@@H](CO)C(=O)N[C@@H](CCC(=O)O)C(=O)N[C@@H](C)C(=O)N[C@@H](CCSC)C(=O)N[C@@H](CCSC)C(=O)O)[C@@H](C)CC
Kd [1]: 25000 nM

SMILES: CC[C@H](C)[C@H](NC(=O)[C@@H](N)CCCNC(=N)N)C(=O)N[C@@H](CC(N)=O)C(=O)N[C@@H](CC(N)=O)C(=O)N[C@H](C(=O)N1C[C@@H](n2cc(-c3ccccc3OC)nn2)C[C@H]1C(=O)N[C@@H](Cc1c[nH]c2ccccc12)C(=O)N[C@@H](CO)C(=O)N[C@@H](CCC(=O)O)C(=O)N[C@@H](C)C(=O)N[C@@H](CCSC)C(=O)N[C@@H](CCSC)C(=O)O)[C@@H](C)CC
Kd [1]: 14000 nM

SMILES: CC[C@H](C)[C@H](NC(=O)[C@@H](N)CCCNC(=N)N)C(=O)N[C@@H](CC(N)=O)C(=O)N[C@@H](CC(N)=O)C(=O)N[C@H](C(=O)N1C[C@H](n2cc(-c3ccccc3)nn2)C[C@H]1C(=O)N[C@@H](Cc1c[nH]c2ccccc12)C(=O)N[C@@H](CO)C(=O)N[C@@H](CCC(=O)O)C(=O)N[C@@H](C)C(=O)N[C@@H](CCSC)C(=O)N[C@@H](CCSC)C(=O)O)[C@@H](C)CC
Kd [1]: 2700 nM

SMILES: CC[C@H](C)[C@H](NC(=O)[C@@H](N)CCCNC(=N)N)C(=O)N[C@@H](CC(N)=O)C(=O)N[C@@H](CC(N)=O)C(=O)N[C@H](C(=O)N1C[C@@H](n2cc(Cn3nnc4ccccc43)nn2)C[C@H]1C(=O)N[C@@H](Cc1c[nH]c2ccccc12)C(=O)N[C@@H](CO)C(=O)N[C@@H](CCC(=O)O)C(=O)N[C@@H](C)C(=O)N[C@@H](CCSC)C(=O)N[C@@H](CCSC)C(=O)O)[C@@H](C)CC
Kd [1]: 388 nM

SMILES: CC[C@H](C)[C@H](NC(=O)[C@@H](N)CCCNC(=N)N)C(=O)N[C@@H](CC(N)=O)C(=O)N[C@@H](CC(N)=O)C(=O)N[C@H](C(=O)N1C[C@@H](n2cc(-c3ccc(OC)cc3)nn2)C[C@H]1C(=O)N[C@@H](Cc1c[nH]c2ccccc12)C(=O)N[C@@H](CO)C(=O)N[C@@H](CCC(=O)O)C(=O)N[C@@H](C)C(=O)N[C@@H](CCSC)C(=O)N[C@@H](CCSC)C(=O)O)[C@@H](C)CC
Kd [1]: 154 nM

SMILES: CC[C@H](C)[C@H](NC(=O)[C@@H](N)CCCNC(=N)N)C(=O)N[C@@H](CC(N)=O)C(=O)N[C@@H](CC(N)=O)C(=O)N[C@H](C(=O)N1C[C@@H](n2cc(-c3ccccc3CO)nn2)C[C@H]1C(=O)N[C@@H](Cc1c[nH]c2ccccc12)C(=O)N[C@@H](CO)C(=O)N[C@@H](CCC(=O)O)C(=O)N[C@@H](C)C(=O)N[C@@H](CCSC)C(=O)N[C@@H](CCSC)C(=O)O)[C@@H](C)CC
Kd [1]: 1930 nM

SMILES: CC[C@H](C)[C@H](NC(=O)[C@@H](N)CCCNC(=N)N)C(=O)N[C@@H](CC(N)=O)C(=O)N[C@@H](CC(N)=O)C(=O)N[C@H](C(=O)N1C[C@@H](n2cc(-c3cc(C)c(C)cc3C)nn2)C[C@H]1C(=O)N[C@@H](Cc1c[nH]c2ccccc12)C(=O)N[C@@H](CO)C(=O)N[C@@H](CCC(=O)O)C(=O)N[C@@H](C)C(=O)N[C@@H](CCSC)C(=O)N[C@@H](CCSC)C(=O)O)[C@@H](C)CC
Kd [1]: 160 nM

SMILES: CC[C@H](C)[C@H](NC(=O)[C@@H](N)CCCNC(=N)N)C(=O)N[C@@H](CC(N)=O)C(=O)N[C@@H](CC(N)=O)C(=O)N[C@H](C(=O)N1C[C@@H](n2cc(-c3ccc(N)cc3)nn2)C[C@H]1C(=O)N[C@@H](Cc1c[nH]c2ccccc12)C(=O)N[C@@H](CO)C(=O)N[C@@H](CCC(=O)O)C(=O)N[C@@H](C)C(=O)N[C@@H](CCSC)C(=O)N[C@@H](CCSC)C(=O)O)[C@@H](C)CC
Kd [1]: 437 nM

Continued by falling Kd [1], values first:

Kd [1]: 115 nM
SMILES: CC[C@H](C)[C@H](NC(=O)[C@@H](N)CCCNC(=N)N)C(=O)N[C@@H](CC(N)=O)C(=O)N[C@@H](CC(N)=O)C(=O)N[C@H](C(=O)N1C[C@@H](n2cc(CSc3ccccc3)nn2)C[C@H]1C(=O)N[C@@H](Cc1c[nH]c2ccccc12)C(=O)N[C@@H](CO)C(=O)N[C@@H](CCC(=O)O)C(=O)N[C@@H](C)C(=O)N[C@@H](CCSC)C(=O)N[C@@H](CCSC)C(=O)O)[C@@H](C)CC

Kd [1]: 98 nM
SMILES: CC[C@H](C)[C@H](NC(=O)[C@@H](N)CCCNC(=N)N)C(=O)N[C@@H](CC(N)=O)C(=O)N[C@@H](CC(N)=O)C(=O)N[C@H](C(=O)N1C[C@@H](n2cc(C3=CCCCC3)nn2)C[C@H]1C(=O)N[C@@H](Cc1c[nH]c2ccccc12)C(=O)N[C@@H](CO)C(=O)N[C@@H](CCC(=O)O)C(=O)N[C@@H](C)C(=O)N[C@@H](CCSC)C(=O)N[C@@H](CCSC)C(=O)O)[C@@H](C)CC

Kd [1]: 91 nM
SMILES: CC[C@H](C)[C@H](NC(=O)[C@@H](N)CCCNC(=N)N)C(=O)N[C@@H](CC(N)=O)C(=O)N[C@@H](CC(N)=O)C(=O)N[C@H](C(=O)N1C[C@@H](n2cc(-c3ccc(F)cc3)nn2)C[C@H]1C(=O)N[C@@H](Cc1c[nH]c2ccccc12)C(=O)N[C@@H](CO)C(=O)N[C@@H](CCC(=O)O)C(=O)N[C@@H](C)C(=O)N[C@@H](CCSC)C(=O)N[C@@H](CCSC)C(=O)O)[C@@H](C)CC

Kd [1]: 83 nM
SMILES: CC[C@H](C)[C@H](NC(=O)[C@@H](N)CCCNC(=N)N)C(=O)N[C@@H](CC(N)=O)C(=O)N[C@@H](CC(N)=O)C(=O)N[C@H](C(=O)N1C[C@@H](n2cc(-c3cccc(C)c3)nn2)C[C@H]1C(=O)N[C@@H](Cc1c[nH]c2ccccc12)C(=O)N[C@@H](CO)C(=O)N[C@@H](CCC(=O)O)C(=O)N[C@@H](C)C(=O)N[C@@H](CCSC)C(=O)N[C@@H](CCSC)C(=O)O)[C@@H](C)CC

Kd [1]: 54 nM
SMILES: CC[C@H](C)[C@H](NC(=O)[C@@H](N)CCCNC(=N)N)C(=O)N[C@@H](CC(N)=O)C(=O)N[C@@H](CC(N)=O)C(=O)N[C@H](C(=O)N1C[C@@H](n2cc(-c3cccc4ccccc34)nn2)C[C@H]1C(=O)N[C@@H](Cc1c[nH]c2ccccc12)C(=O)N[C@@H](CO)C(=O)N[C@@H](CCC(=O)O)C(=O)N[C@@H](C)C(=O)N[C@@H](CCSC)C(=O)N[C@@H](CCSC)C(=O)O)[C@@H](C)CC

Kd [1]: 38 nM
SMILES: CC[C@H](C)[C@H](NC(=O)[C@@H](N)CCCNC(=N)N)C(=O)N[C@@H](CC(N)=O)C(=O)N[C@@H](CC(N)=O)C(=O)N[C@H](C(=O)N1C[C@@H](n2cc(-c3ccc(F)c(C)c3)nn2)C[C@H]1C(=O)N[C@@H](Cc1c[nH]c2ccccc12)C(=O)N[C@@H](CO)C(=O)N[C@@H](CCC(=O)O)C(=O)N[C@@H](C)C(=O)N[C@@H](CCSC)C(=O)N[C@@H](CCSC)C(=O)O)[C@@H](C)CC

Kd [1]: 12 nM | IC50 [2]: 156 nM | IC50 [3]: 76 nM | IC50 [4]: 117 nM | IC50 [5]: 67 nM | IC50 [7]: 94 nM | IC50 [8]: 136 nM
SMILES: CC[C@H](C)[C@H](NC(=O)[C@@H](N)CCCNC(=N)N)C(=O)N[C@@H](CC(N)=O)C(=O)N[C@@H](CC(N)=O)C(=O)N[C@H](C(=O)N1C[C@@H](n2cc(-c3ccc(C)cc3)nn2)C[C@H]1C(=O)N[C@@H](Cc1c[nH]c2ccccc12)C(=O)N[C@@H](CO)C(=O)N[C@@H](CCC(=O)O)C(=O)N[C@@H](C)C(=O)N[C@@H](CCSC)C(=O)N[C@@H](CCSC)C(=O)O)[C@@H](C)CC
Activity [6]: Non-toxic

Kd [1]: 9 nM | IC50 [2]: 418 nM | IC50 [3]: 137 nM | IC50 [4]: 191 nM | IC50 [5]: 146 nM | IC50 [7]: 177 nM | IC50 [8]: 235 nM
SMILES: CCc1ccc(-c2cn([C@H]3C[C@@H](C(=O)N[C@@H](Cc4c[nH]c5ccccc45)C(=O)N[C@@H](CO)C(=O)N[C@@H](CCC(=O)O)C(=O)N[C@@H](C)C(=O)N[C@@H](CCSC)C(=O)N[C@@H](CCSC)C(=O)O)N(C(=O)[C@@H](NC(=O)[C@H](CC(N)=O)NC(=O)[C@H](CC(N)=O)NC(=O)[C@@H](NC(=O)[C@@H](N)CCCNC(=N)N)[C@@H](C)CC)[C@@H](C)CC)C3)nn2)cc1
Activity [6]: Non-toxic
